In the library only some 2.3% were active in any assay of this set; here they are far more common.
NadD block: NadD (S. aureus) enzyme inhibition. purified NadD enzyme, colorimetric absorbance read-out. inhibition, % at 20 µM. 360,000 tested, 0.78% active. AID 602399; in the data active means inhibition above about 26%
DNMT1 inh: inhibitors of human DNMT1; P26358; DNMT1 molecular beacon, Hinp1I cleavage, fluorescence; inhibition (reported as % activation of signal), % at 10 µM; 360,000 tested, 0.83% active; AID 588458; in the data active means inhibition above about 50%
LMPTP inh: LMPTP (human) inhibition; P24666; recombinant LMPTP-A, OMFP fluorogenic substrate, fluorescence intensity; inhibition, % at 20 µM; 360,000 tested, 0.22% active;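 active means compounds that cut the enzyme signal by at least half of the control window in the single-dose screen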
Target sequence (P24666 whole entry, looked up): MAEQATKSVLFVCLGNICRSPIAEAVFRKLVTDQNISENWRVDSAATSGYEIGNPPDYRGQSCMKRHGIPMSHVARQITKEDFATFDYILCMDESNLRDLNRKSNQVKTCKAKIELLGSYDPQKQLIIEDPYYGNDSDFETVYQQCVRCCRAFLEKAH
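Test system – LMPTP-A phosphatase enzyme · Quantity – 0.625 nM LMPTP-A final · Reagent – OMFP substrate, 400 µM final · Dosing – one test concentration per compound, 20 µM, with 3% DMSO overall · Timing – 50 min enzyme reaction at room temperature, protected from light · Detection – fluorescence intensity · Controls – substrate-only low control, DMSO enzyme-plus-substrate high control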
STEP block: inhibitors of human striatal-enriched phosphatase STEP. P54829. recombinant STEP, OMFP fluorogenic substrate, fluorescence. inhibition, % at 20 µM. 360,000 tested, 0.25% active. AID 588621;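 active means inhibition at 20 µM, scaled per plate between control wells, above about 37%, limit read from the data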
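material = STEP tyrosine phosphatase | reagent = fluorogenic phosphatase substrate OMFP at 25 µM final | doses = single compound dose of 20 µM, 1% DMSO final | schedule = 20 min reaction, room temperature, in the dark | measured by = fluorescence, 480/540 nm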
Scp-1 inhibitor: blocks human Scp-1 phosphatase activity; Q9GZU7; Recombinant Scp1, phosphopeptide, malachite green phosphate absorbance; inhibition, % at 20 µM; 340,000 tested, 0.88% active; AID 493091;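 active means inhibition above about 50% at 20 µM, limit read from the data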
Target sequence (Q9GZU7 76-261 limits assumed): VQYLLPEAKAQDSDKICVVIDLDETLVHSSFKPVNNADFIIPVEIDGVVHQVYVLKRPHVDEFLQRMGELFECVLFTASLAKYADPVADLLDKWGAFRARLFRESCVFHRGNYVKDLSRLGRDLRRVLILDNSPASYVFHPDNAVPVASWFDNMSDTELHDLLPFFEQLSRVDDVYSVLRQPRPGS
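Material: truncated SCP-1 phosphatase (76-261aa) / Buffer or medium: 50 mM Tris acetate pH 5.5, 0.005% Tween-20, 10 mM MgCl2 / Compound dosing: one concentration, 20 µM, with 1.0% DMSO / Incubation: 45 min room-temperature reaction, 5 min colour, 30 min stabiliser / Detection: colorimetric free-phosphate detection, absorbance 630 nm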
SUMO1 PPI mod: alters human SUMO1 binding to SIM partners | SUMO1 binding to a labelled peptide, TR-FRET, 1 h | 360,000 tested, 0.33% active | P63165 | inhibition, % at 20 µM; in the data active means inhibition above about 37%
Target sequence (P63165 whole entry, looked up): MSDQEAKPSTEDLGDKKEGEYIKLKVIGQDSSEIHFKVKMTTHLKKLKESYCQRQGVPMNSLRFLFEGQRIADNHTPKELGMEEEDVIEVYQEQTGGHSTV
Scp1 confirm: Scp-1 (human) inhibition, single-dose confirmed; recombinant SCP-1 catalytic domain, phosphate release, malachite green absorbance; shares compounds with Scp-1 inhibitor; 2,500 tested, 61% active; AID 540281; inhibition, % at 20 µM
Scp-1 MG ctr: counter-screen for Scp-1 inhibitors: colorimetric interference; shares compounds with Scp-1 inhibitor; Colorimetric interference counterscreen, malachite green absorbance 630 nm; apparent inhibition (interference), % at 20 µM; 2,500 tested, under 10 active; AID 540313;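 further: compounds added after enzyme reaction finished so only phosphate colour detection is probed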
Scp-1 Tm shift: validation of human Scp-1 inhibitors by thermal shift binding | shares compounds with Scp-1 inhibitor | Recombinant SCP1, Sypro Orange thermal shift Tm | thermal shift relative to vanadate control, % at 40 µM | 1,500 tested, 25% active;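 active means substances whose mean melting-temperature shift, as a percentage of the reference inhibitor's shift, reaches about 5.3%, limit read from the data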
A number is an active result.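 How the source made its calls, unless noted: active means inhibition of at least 30% at 20 µM; inactive means the rest.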

`O=C(O)CCCCCCCCCC(=O)c1cccs1` gave NadD block inactive, DNMT1 inh inactive, LMPTP inh inactive, STEP block inactive, Scp-1 inhibitor 81.1, SUMO1 PPI mod inactive, Scp1 confirm inactive and Scp-1 MG ctr inactive.
For Cc1cccc(NS(=O)(=O)c2cccc(C(=O)N3CCCC(C(F)(F)F)C3)c2)c1 (centres undefined) the results were NadD block inactive, DNMT1 inh inactive, LMPTP inh inactive, STEP block inactive, Scp-1 inhibitor inactive and SUMO1 PPI mod inactive.
For O=C(CN1C(=O)/C(=C2/SC(=S)N(CCS(=O)(=O)O)C2=O)c2ccccc21)Nc1cccc(C(F)(F)F)c1 the results were NadD block 33.9, DNMT1 inh inactive, LMPTP inh inactive, STEP block inactive, Scp-1 inhibitor 84.4, SUMO1 PPI mod inactive, Scp1 confirm 84.6, Scp-1 MG ctr inactive and Scp-1 Tm shift 885.4.
For CCCCn1c(SCC(=O)NCc2ccco2)nnc1-c1ccoc1C the results were NadD block inactive, DNMT1 inh inactive, LMPTP inh inactive, STEP block inactive, Scp-1 inhibitor 97, SUMO1 PPI mod inactive, Scp1 confirm 77, Scp-1 MG ctr inactive and Scp-1 Tm shift inactive.
`O=C(N/N=C/c1cn(-c2ccccc2)nc1-c1ccc2c(c1)OCCO2)c1ccncc1` gave NadD block inactive, DNMT1 inh inactive, LMPTP inh inactive, STEP block inactive, Scp-1 inhibitor 75.2, SUMO1 PPI mod inactive, Scp1 confirm 57.2, Scp-1 MG ctr inactive and Scp-1 Tm shift inactive.
COC(=O)C1=C(COc2ccccc2)NC(=O)NC1c1ccc2ccccc2c1 (centres undefined) was read as Scp-1 inhibitor 50, Scp1 confirm 31, Scp-1 MG ctr inactive and Scp-1 Tm shift inactive.
Screening COc1cccc(C(C(=O)NCc2ccccc2)N2CCN(c3ccccc3F)CC2)c1OC (centres undefined) returned LMPTP inh inactive and SUMO1 PPI mod inactive.
Screening CC1(C(=O)Nc2ccc3c(c2)OCCO3)CSCC(=O)N1CCc1ccccc1F (centres undefined) returned LMPTP inh inactive and SUMO1 PPI mod inactive.
Screening NC(=O)c1c(NC(=O)C2CC=CCC2C(=O)O)sc2c1CCCCC2 (centres undefined) returned NadD block inactive, DNMT1 inh inactive, LMPTP inh inactive, STEP block inactive, Scp-1 inhibitor 58.2, SUMO1 PPI mod inactive, Scp1 confirm 70.9, Scp-1 MG ctr inactive and Scp-1 Tm shift inactive.
For N#C/C(=C\c1ccc(OCc2ccc(Br)cc2)cc1)C(=O)Nc1cccc(C(=O)O)c1 the results were NadD block inactive, DNMT1 inh inactive, LMPTP inh inactive, STEP block 41, Scp-1 inhibitor 57, SUMO1 PPI mod 57, Scp1 confirm 59, Scp-1 MG ctr inactive and Scp-1 Tm shift inactive.
Screening NC(=O)Cn1cnc2c(nnn2-c2cccc(Cl)c2)c1=O returned NadD block inactive, DNMT1 inh inactive, LMPTP inh inactive, STEP block inactive, Scp-1 inhibitor inactive and SUMO1 PPI mod inactive.
Cn1cc([C@]2(O)C(=O)Nc3ccc(Br)cc32)c2ccccc21 was read as LMPTP inh inactive and SUMO1 PPI mod inactive.
Cc1nn(-c2cccc(C(F)(F)F)c2)c(=O)c2noc(C)c12 was read as NadD block inactive, DNMT1 inh inactive, LMPTP inh inactive, STEP block inactive, Scp-1 inhibitor inactive and SUMO1 PPI mod inactive.
O=C(NC1(O)C(=O)c2ccccc2C1=O)c1ccccc1 was read as NadD block inactive, DNMT1 inh inactive, LMPTP inh inactive, STEP block inactive, Scp-1 inhibitor inactive and SUMO1 PPI mod inactive.
`COc1ccc(CNC(=O)C2Cc3c(-c4ccccc4Oc4ccccc4)ccnc3O2)cc1OC` (centres undefined) gave NadD block inactive, DNMT1 inh inactive, LMPTP inh inactive, STEP block inactive and SUMO1 PPI mod inactive.
For Nc1c(C(=O)OCC(=O)Nc2cccc([N+](=O)[O-])c2)[nH]c(=O)[nH]c1=O the results were NadD block inactive, DNMT1 inh inactive, LMPTP inh inactive, STEP block inactive, Scp-1 inhibitor 66.7, SUMO1 PPI mod inactive, Scp1 confirm 65.4, Scp-1 MG ctr inactive and Scp-1 Tm shift 6.1.
Cc1cc(/C=C2\SC(=S)N(Cc3ccco3)C2=O)c(C)n1-c1cccnc1 was read as NadD block inactive, DNMT1 inh inactive, LMPTP inh inactive, STEP block inactive, Scp-1 inhibitor inactive and SUMO1 PPI mod inactive.
For COc1ccc(-c2csc(NC(=O)CCNC(=O)c3ccco3)n2)cc1OC the results were NadD block inactive, DNMT1 inh inactive, LMPTP inh inactive, STEP block inactive, Scp-1 inhibitor inactive and SUMO1 PPI mod inactive.
C[C@H](CO)N1C[C@H](C)[C@@H](CN(C)Cc2ccc(Cl)c(Cl)c2)Oc2c(NS(=O)(=O)c3cn(C)cn3)cccc2C1=O was read as NadD block inactive, DNMT1 inh inactive, LMPTP inh inactive, STEP block inactive, Scp-1 inhibitor 59, SUMO1 PPI mod inactive, Scp1 confirm inactive and Scp-1 MG ctr inactive.
For O=C(N/N=C/c1ccc(F)cc1)c1cc(-c2ccccn2)nc2ccccc12 the results were NadD block inactive, DNMT1 inh inactive, LMPTP inh inactive, STEP block inactive, Scp-1 inhibitor inactive and SUMO1 PPI mod inactive.
For CC1CCN(C(=O)c2cc(-c3ccccc3O)on2)CC1 the results were NadD block inactive, DNMT1 inh inactive, LMPTP inh inactive, STEP block inactive, Scp-1 inhibitor 52.8, SUMO1 PPI mod inactive, Scp1 confirm inactive and Scp-1 MG ctr inactive.
For CCc1ccccc1N1C(=O)C2C3C=CC(CC3)C2C1=O (centres undefined) the results were NadD block inactive, DNMT1 inh inactive, LMPTP inh inactive, STEP block inactive, Scp-1 inhibitor inactive and SUMO1 PPI mod inactive.

Bioassay records: PubChem, Sanford-Burnham Center for Chemical Genomics
